By bioavailability is commonly meant dose-corrected exposure relative to a reference, in per cent. Lower therefore signals little systemic uptake. As a reminder, the IC50 is the concentration at which inhibition is half-maximal. For orientation: Kd means the equilibrium constant for the complex coming apart. A lower Kd goes with a tighter complex.

Data set [1] has as its target T1, Tyrosine-protein kinase FRK (Homo sapiens, UniProt P42685). Briefly: Inhibition of partial length human FRK expressed in Escherichia coli BL21 assessed as remaining activity at 1 uM after 1 hr by KINOMEscan method. In a few lines: (§1)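 Active-site-dependent competition binding screen run by an outside provider across a 468-kinase panel (403 nonmutated, 65 mutated kinases).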

A short description of data set [2]: Oral bioavailability in Sprague-Dawley rat at 10 mg/kg by HPLC/MS analysis. Format: ADME, organism-based. Conditions: in vivo. Summed up: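 Sprague-Dawley rats given a single oral dose of 10 mg/kg; plasma exposure (AUC), half-life and oral bioavailability derived.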
Data set [3] addresses T2, Serine/threonine-protein kinase B-raf (Homo sapiens, UniProt P15056, V600E). Description: Inhibition of recombinant human B-RAF V600E mutant using Ser/Thr3 as substrate after 1 hr by FRET-based Z'-Lyte assay.
The target in data set [4] is Mast/stem cell growth factor receptor Kit (Homo sapiens, UniProt P10721). Description: Binding affinity to partial length human KIT expressed in Escherichia coli BL21 by active-site-dependent competition assay. In a few lines:
(§2)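 Active-site-dependent competition binding (KINOMEscan) run by an outside service across a panel of 468 kinases (403 nonmutated, 65 mutated); reported as binding constant Kd.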

The target in data set [5] is T1, Tyrosine-protein kinase FRK. Briefly: Binding affinity to partial length human FRK expressed in Escherichia coli BL21 by active-site-dependent competition assay. Summed up: as §2
The test system of data set [6] is Rattus norvegicus. Description: Inhibition of myocardial hypertrophy in spontaneous hypertensive WKY rat model assessed as left ventricular mass at diastole at 20 mg/kg, po administered for 4 continuous weeks (reference value: 1.2 +/- 0.052 g). Format: functional. Summed up:
(§3)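 Spontaneously hypertensive rats randomized into 3 groups given oral 0, 10 or 20 mg/kg/day for 4 continuous weeks; normotensive Wistar-Kyoto rats as reference; n = 6 per group. After sacrifice, left ventricles were collected to measure mass at diastole and systole; heart sections stained with hematoxylin and eosin for cardiomyocyte arrangement.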

For data set [7], the system named is Rattus norvegicus. Description: Inhibition of myocardial hypertrophy in po dosed spontaneous hypertensive WKY rat model assessed as decrease in JNK phosphorylation administered for 4 continuous weeks by Western blot method. Format: functional, organism-based. Summed up: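 Spontaneously hypertensive rats given oral 0, 10 or 20 mg/kg/day for 4 continuous weeks alongside normotensive Wistar-Kyoto controls; left ventricles harvested after sacrifice for Western blot analysis.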
Background: A western blot detects proteins with antibodies after separation by electrophoresis.

In data set [8] the target is Serine/threonine-protein kinase B-raf (Homo sapiens, UniProt P15056). Briefly: Inhibition of wild type GST-tagged recombinant human full-length B-RAF expressed in baculovirus expression system using Ser/Thr3 as substrate after 1 hr by FRET-based Z'-Lyte assay. Summed up: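 Z'-Lyte FRET assay with Ser/Thr3 peptide in kinase buffer; the final reaction held 0.002 ng B-Raf for wild type. Incubated 1 h at room temperature, then 1 h development to cleave nonphosphorylated peptide, then stop reagent. Means of 3 independent experiments.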

Data set [9] concerns the target Mast/stem cell growth factor receptor Kit (Homo sapiens, UniProt P10721, L576P). Briefly: Binding affinity to partial length human KIT L576P mutant expressed in Escherichia coli BL21 by active-site-dependent competition assay. Summed up:
as §2

Another data set has as its target Aurora kinase B (Homo sapiens, UniProt Q96GD4). Briefly: Binding affinity to partial length human AURKB expressed in HEK293 cells by active-site-dependent competition assay. In kind it is cell-based. In a few lines:
as §2

Data set [10] addresses T3, Dual specificity mitogen-activated protein kinase kinase 5 (Homo sapiens) (UniProt Q13163).
T3 sequence (whole entry): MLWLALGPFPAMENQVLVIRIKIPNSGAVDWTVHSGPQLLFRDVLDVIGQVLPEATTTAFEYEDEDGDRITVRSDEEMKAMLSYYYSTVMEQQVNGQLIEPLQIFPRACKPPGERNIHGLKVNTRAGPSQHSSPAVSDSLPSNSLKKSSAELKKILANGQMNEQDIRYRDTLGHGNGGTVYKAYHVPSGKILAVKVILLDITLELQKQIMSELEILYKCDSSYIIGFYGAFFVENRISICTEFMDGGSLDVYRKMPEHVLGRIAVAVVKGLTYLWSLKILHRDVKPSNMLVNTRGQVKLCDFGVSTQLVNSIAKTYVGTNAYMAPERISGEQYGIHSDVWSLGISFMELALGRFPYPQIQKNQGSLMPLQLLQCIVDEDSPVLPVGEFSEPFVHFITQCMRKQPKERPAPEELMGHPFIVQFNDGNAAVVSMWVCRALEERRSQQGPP
Briefly: Inhibition of partial length human MEK5 expressed in HEK293 cells assessed as remaining activity at 1 uM after 1 hr by KINOMEscan method. Format: cell-based. Summed up: as §1

For data set [11], the target named is T2, Serine/threonine-protein kinase B-raf. Description: Binding affinity to partial length human BRAF V600E mutant expressed in HEK293 cells by active-site-dependent competition assay. In kind it is cell-based. In a few lines:
as §2

For data set [12], the target named is Serine/threonine-protein kinase SIK1 (Homo sapiens, UniProt P57059). Description: Inhibition of partial length human SIK expressed in Escherichia coli BL21 assessed as remaining activity at 1 uM after 1 hr by KINOMEscan method. In a few lines: as §1
Data set [13] deals with Mast/stem cell growth factor receptor Kit (Homo sapiens, UniProt P10721, V559D). Briefly: Binding affinity to partial length human KIT V559D mutant expressed in Escherichia coli BL21 by active-site-dependent competition assay. Summed up: as §2
For data set [14], the system named is Rattus norvegicus. Briefly: Inhibition of myocardial hypertrophy in spontaneous hypertensive WKY rat model assessed as decrease in left ventricular mass at systole at 10 to 20 mg/kg, po administered for 4 continuous weeks relative to control. Format: functional. In a few lines: as §3

T2 sequence (P15056 2-766 V600E limits assumed): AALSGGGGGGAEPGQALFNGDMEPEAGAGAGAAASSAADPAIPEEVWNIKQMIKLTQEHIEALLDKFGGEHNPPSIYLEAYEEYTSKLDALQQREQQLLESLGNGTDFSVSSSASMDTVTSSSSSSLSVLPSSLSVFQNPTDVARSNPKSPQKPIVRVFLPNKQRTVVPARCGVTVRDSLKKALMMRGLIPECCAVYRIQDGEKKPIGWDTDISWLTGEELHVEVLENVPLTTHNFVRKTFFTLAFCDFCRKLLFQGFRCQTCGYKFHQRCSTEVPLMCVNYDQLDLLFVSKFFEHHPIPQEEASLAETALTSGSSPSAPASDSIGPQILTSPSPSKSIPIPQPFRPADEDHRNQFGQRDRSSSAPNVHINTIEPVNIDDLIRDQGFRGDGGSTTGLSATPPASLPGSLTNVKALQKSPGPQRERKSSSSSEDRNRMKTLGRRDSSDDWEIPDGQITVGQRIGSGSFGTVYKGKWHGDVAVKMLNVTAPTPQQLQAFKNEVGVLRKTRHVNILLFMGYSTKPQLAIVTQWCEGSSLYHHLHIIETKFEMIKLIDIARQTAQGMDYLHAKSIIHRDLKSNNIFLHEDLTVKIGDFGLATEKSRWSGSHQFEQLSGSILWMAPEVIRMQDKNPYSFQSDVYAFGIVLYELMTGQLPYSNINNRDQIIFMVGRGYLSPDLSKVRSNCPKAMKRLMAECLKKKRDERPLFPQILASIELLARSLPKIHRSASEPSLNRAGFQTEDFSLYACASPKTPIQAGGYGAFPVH
T1 sequence (P42685 whole entry): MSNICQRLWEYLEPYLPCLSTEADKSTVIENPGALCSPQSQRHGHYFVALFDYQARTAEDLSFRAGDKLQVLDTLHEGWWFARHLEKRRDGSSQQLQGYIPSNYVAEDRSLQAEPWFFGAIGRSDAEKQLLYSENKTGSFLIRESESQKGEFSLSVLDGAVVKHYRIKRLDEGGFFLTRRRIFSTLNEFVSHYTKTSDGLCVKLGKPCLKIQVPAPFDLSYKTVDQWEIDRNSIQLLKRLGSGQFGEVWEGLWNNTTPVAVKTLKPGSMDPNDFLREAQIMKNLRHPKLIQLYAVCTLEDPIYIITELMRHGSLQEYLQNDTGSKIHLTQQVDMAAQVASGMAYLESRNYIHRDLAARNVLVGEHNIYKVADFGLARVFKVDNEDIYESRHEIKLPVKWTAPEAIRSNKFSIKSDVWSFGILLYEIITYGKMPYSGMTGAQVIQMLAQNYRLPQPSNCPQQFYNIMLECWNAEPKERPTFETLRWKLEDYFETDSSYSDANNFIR
Mast/stem cell growth factor receptor Kit (Homo sapiens, UniProt P10721, L576P), sequence (P10721 26-976 L576P limits assumed): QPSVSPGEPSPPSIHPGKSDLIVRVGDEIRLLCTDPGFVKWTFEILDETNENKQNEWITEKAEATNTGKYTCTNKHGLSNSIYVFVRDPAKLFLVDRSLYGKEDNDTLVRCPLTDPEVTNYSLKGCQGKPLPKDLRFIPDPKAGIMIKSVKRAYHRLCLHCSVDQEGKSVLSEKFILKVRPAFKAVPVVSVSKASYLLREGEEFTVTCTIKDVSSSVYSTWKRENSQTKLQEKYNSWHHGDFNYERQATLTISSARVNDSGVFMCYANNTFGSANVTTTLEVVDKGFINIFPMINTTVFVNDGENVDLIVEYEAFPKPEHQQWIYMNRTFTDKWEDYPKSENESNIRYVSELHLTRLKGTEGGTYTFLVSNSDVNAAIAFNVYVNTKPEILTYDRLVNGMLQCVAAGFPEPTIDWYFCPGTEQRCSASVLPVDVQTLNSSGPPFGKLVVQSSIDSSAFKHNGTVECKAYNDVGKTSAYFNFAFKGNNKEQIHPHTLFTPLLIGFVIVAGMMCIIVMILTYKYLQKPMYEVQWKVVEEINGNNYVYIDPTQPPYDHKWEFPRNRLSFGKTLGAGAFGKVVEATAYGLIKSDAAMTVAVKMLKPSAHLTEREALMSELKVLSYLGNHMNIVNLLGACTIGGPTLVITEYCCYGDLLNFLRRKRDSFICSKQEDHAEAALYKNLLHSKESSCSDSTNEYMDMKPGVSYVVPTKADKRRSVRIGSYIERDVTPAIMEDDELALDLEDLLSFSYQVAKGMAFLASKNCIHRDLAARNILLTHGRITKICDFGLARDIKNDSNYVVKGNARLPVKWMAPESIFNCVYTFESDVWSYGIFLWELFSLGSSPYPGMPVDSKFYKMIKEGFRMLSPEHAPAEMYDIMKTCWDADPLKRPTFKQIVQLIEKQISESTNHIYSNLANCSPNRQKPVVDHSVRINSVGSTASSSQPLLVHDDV
Mast/stem cell growth factor receptor Kit (Homo sapiens, UniProt P10721, V559D), sequence (P10721 26-976 V559D limits assumed): as the sequence (P10721 26-976 L576P limits assumed) above, with V534D, P551L counted along it
Serine/threonine-protein kinase SIK1, sequence (P57059 whole entry): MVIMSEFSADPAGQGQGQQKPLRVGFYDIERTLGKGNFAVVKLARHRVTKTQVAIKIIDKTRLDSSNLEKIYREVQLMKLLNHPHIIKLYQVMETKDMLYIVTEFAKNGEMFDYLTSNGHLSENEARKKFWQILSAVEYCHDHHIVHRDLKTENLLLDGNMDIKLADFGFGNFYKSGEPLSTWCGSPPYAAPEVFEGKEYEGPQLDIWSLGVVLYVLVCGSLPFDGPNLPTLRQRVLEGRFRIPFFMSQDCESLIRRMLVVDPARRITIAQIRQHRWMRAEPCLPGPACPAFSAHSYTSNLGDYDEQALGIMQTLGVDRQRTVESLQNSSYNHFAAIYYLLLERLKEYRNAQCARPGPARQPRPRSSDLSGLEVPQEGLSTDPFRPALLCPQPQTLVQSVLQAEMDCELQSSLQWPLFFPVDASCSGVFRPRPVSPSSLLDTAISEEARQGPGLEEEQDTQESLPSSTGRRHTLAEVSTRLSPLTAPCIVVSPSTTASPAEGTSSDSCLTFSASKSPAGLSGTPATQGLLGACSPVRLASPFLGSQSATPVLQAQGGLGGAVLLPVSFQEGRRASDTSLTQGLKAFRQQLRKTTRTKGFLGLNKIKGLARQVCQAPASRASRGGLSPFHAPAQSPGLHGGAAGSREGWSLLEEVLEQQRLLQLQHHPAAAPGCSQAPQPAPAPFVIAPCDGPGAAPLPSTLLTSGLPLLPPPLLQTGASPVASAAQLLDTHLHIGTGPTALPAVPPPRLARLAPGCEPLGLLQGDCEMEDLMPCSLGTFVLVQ
Mast/stem cell growth factor receptor Kit (Homo sapiens, UniProt P10721), sequence (P10721 whole entry): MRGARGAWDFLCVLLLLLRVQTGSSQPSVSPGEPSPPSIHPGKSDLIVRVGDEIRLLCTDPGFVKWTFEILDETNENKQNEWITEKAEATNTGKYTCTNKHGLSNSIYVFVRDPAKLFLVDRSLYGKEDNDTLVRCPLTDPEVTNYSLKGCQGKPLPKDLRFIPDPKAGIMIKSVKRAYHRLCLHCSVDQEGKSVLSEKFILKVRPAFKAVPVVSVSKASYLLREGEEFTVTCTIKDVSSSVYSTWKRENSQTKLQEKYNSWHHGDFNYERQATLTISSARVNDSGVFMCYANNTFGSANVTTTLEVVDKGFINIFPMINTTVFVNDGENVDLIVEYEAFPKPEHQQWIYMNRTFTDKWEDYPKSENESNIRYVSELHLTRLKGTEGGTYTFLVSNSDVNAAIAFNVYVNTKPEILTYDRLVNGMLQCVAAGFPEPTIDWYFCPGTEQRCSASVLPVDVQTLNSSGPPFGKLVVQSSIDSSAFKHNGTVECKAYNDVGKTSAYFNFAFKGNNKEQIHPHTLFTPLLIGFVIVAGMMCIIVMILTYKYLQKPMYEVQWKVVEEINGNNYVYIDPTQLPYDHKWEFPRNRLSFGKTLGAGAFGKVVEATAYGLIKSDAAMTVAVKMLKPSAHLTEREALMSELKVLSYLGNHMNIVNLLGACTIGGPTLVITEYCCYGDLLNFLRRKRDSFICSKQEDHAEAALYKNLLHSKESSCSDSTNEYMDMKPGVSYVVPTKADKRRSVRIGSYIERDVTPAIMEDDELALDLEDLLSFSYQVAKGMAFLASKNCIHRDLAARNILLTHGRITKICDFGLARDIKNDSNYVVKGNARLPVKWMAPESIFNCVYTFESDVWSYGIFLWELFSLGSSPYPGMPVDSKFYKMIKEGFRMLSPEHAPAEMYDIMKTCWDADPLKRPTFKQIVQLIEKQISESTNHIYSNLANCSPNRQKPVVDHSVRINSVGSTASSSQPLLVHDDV
Aurora kinase B, sequence (Q96GD4 whole entry): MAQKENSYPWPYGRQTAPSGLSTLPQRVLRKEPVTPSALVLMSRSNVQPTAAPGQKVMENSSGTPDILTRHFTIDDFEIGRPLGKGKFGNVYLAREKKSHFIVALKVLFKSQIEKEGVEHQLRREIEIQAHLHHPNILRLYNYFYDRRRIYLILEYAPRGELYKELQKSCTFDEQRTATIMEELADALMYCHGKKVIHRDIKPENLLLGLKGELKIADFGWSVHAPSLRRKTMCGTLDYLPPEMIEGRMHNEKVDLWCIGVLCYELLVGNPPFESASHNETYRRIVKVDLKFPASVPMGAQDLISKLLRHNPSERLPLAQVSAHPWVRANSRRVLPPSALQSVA

As to `COc1n[nH]c2ncc(C#Cc3c(F)ccc(NS(=O)(=O)c4cccc(C#N)c4)c3F)cc12`, the Activity in data set [1] worked out at 1.9%; in the data set on Rattus norvegicus [6], 0.95 g; in data set [10], 0.9%; in data set [12] it was 1.5%. Further, the bioavailability in data set [2] is 20%. Moreover, the IC50 in [3] was more than 3000 nM; in data set [8], more than 1000 nM. For the same molecule, the Kd in [4] was 460 nM; in data set [5], 22 nM; in [9], 210 nM; on Aurora kinase B, 64 nM; in data set [11] it was 50 nM; in data set [13] it was 180 nM. The inhibition result with Rattus norvegicus [7] was “Dose-dependent effect”. For the same molecule, in the data set with Rattus norvegicus [14], the “inhibition (INH)” value is recorded as 3 - 8%.

(Values after ChEMBL document CHEMBL4052661, “Structure Based Design of N-(3-((1H-Pyrazolo[3,4-b]pyridin-5-yl)ethynyl)benzenesulfonamides as Selective Leucine-Zipper and Sterile-α Motif Kinase (ZAK) Inhibitors” (J Med Chem, 2017).)
